Test results: ChEMBL document CHEMBL1132240, “Design and synthesis of modified quinolones as antitumoral acridones” (J Med Chem, 1999)

Tests used:
[1] = system: B16; test: Cytotoxic activity against solid tumor, B16 (murine melanoma) concentration of agent required to reduce cell viability by 90%; format: functional; conditions: Mus musculus
Outline: (§1)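 Modified MTT assay. Cells seeded per well with graded drug: CHO 2.5 × 10^3, B16 5 × 10^3, P388 and LLC 10^4, HL-60 and LoVo 5 × 10^4. After 68 h, MTT (2.5 mg/mL) added for 4 h at 37 °C. Formazan dissolved in DMSO and A550 read. Inhibition taken as fractional A550 decrease vs control. IC50/IC90 from Chou's median-effect equation.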

[2] = Ratio of cytotoxicity of compound towards bone marrow sample and to that of HL-60 was determined as IC50BM/IC50HL; format: functional
Outline: (§2)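 Second-stage assay on HL-60 (5 × 10^4/well) and soybean-agglutinin-negative mononuclear marrow cells (5 × 10^5/well) from six healthy donors. Four wells per concentration, 48 h at 37 °C, then [125I]iododeoxyuridine plus fluorodeoxyuridine for 18 h. Inhibition from fractional uptake decrease; IC50/IC90 by median-effect equation. Ranges are antilog(mean log ± 2SD); ratios use mean antilogs.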

[3] = Ratio of cytotoxicity of compound towards bone marrow sample and to that of HL-60 was determined as IC50BM/IC90HL; format: functional; outline: as §2
[4] = system: P388; test: Cytotoxic activity against murine lymphocytic leukemia P388 concentration of agent required to reduce cell viability by 90%; format: functional; conditions: Mus musculus; outline: as §1
[5] = system: HL-60; test: (§3) Relative cytotoxicity against human promyelocytic leukemia(HL-60) cells; format: functional, cell-based; outline: as §2
[6] = system: HL-60; test: as §3; format: functional; outline: as §2
[7] = system: P388; test: In vivo antitumor activity against Murine P388 Leukemia at 20 mg/kg dose;(Median survival time of treated mice)/(median survival time of controls) x100; format: functional, Mus musculus
Outline: (§4)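 Female BD2F1 mice (8 weeks, 20-22 g), eight per group, given 10^5 P388 cells ip on day 0. From 24 h later, drug was given ip once daily for 9 days as a micronized suspension in 0.5% carboxymethylcellulose. Deaths were recorded daily over a 33-day study. %T/C = median survival time of treated / median survival time of controls × 100; >125 taken as significant.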

[8] = system: Lewis lung carcinoma cell line; test: Cytotoxic activity against solid tumor LLC(Lewis lung carcinoma), concentration of agent required to reduce cell viability by 50%; format: functional, cell-based; conditions: Mus musculus; outline: as §1
[9] = system: HL-60; test: Cytotoxic activity against human promyelocytic leukemia HL-60 concentration of agent required to reduce cell viability by 50%; format: functional, cell-based; outline: as §1
[10] = system: P388; test: In vivo antitumor activity against Murine P388 Leukemia at 60 mg/kg dose;(Median survival time of treated mice)/(median survival time of controls) x100; format: functional, Mus musculus; outline: as §4
[11] = system: LoVo; test: Cytotoxic activity against solid tumor, LoVo, (human colon adenocarcinoma) concentration of agent required to reduce cell viability by 90%; format: functional; outline: as §1
[12] = Ratio of cytotoxicity of compound towards bone marrow sample and to that of HL-60 was determined as IC90BM/IC90HL; format: functional; outline: as §2
[13] = system: CHO; test: Cytotoxic activity against solid tumor, CHO (Chinese hamster ovaric carcinoma) concentration of agent required to reduce cell viability by 50%; format: functional, cell-based; conditions: Cricetulus griseus; outline: as §1
[14] = system: CHO; test: Cytotoxic activity against solid tumor, CHO (Chinese hamster ovaric carcinoma) concentration of agent required to reduce cell viability by 90%; format: functional; conditions: Cricetulus griseus; outline: as §1
[15] = system: LoVo; test: Cytotoxic activity against solid tumor, LoVo, (human colon adenocarcinoma) concentration of agent required to reduce cell viability by 50%; format: functional, cell-based; outline: as §1
[16] = system: B16; test: Cytotoxic activity against solid tumor, B16 (murine melanoma) concentration of agent required to reduce cell viability by 50%; format: functional, cell-based; conditions: Mus musculus; outline: as §1
[17] = organism: Homo sapiens; test: Relative cytotoxicity against human bone marrow samples; format: functional; outline: as §2
[18] = system: P388; test: Cytotoxic activity against murine lymphocytic leukemia P388 concentration of agent required to reduce cell viability by 50%; format: functional, cell-based; conditions: Mus musculus; outline: as §1
[19] = system: HL-60; test: Cytotoxic activity against human promyelocytic leukemia HL-60 concentration of agent required to reduce cell viability by 90%; format: functional; outline: as §1
[20] = system: Lewis lung carcinoma cell line; test: Cytotoxic activity against solid tumor LLC(Lewis lung carcinoma), concentration of agent required to reduce cell viability by 90%; format: functional; conditions: Mus musculus; outline: as §1
[21] = system: P388; test: In vivo antitumor activity against Murine P388 Leukemia at 6.67 mg/kg dose;(Median survival time of treated mice)/(median survival time of controls) x100; format: functional, Mus musculus; outline: as §4
[22] = system: HL-60; test: Relative cytotoxicity against Human promyelocytic Leukemia(HL-60) cells; Value is in range, activity expressed as IC90; format: functional; outline: as §2
[23] = Ratio of antilog(mean log IC50 in bone marrow sample) and antolog(mean log IC50) in HL-60); format: functional; outline: as §2
[24] = Ratio of antilog(mean log IC50 in bone marrow sample) and antolog(mean log IC90) in HL-60); format: functional; outline: as §2
[25] = system: bone marrow cells (human); test: Relative cytotoxicity against Human bone marrow samples; Value is in range, activity expressed as IC90
[26] = system: bone marrow cells (human); test: Relative cytotoxicity against Human bone marrow samples; Value is in range, activity expressed as IC50
[27] = system: HL-60; test: Relative cytotoxicity against Human promyelocytic Leukemia(HL-60) cells; Value is in range, activity expressed as IC50; format: functional, cell-based; outline: as §2
[28] = Ratio of antilog(mean log IC90 in bone marrow sample) and antolog(mean log IC90) in HL-60); format: functional; outline: as §2

Compound	IC90 [1]	Ratio [2]	Ratio [3]	IC90 [4]	IC50 [5]	IC90 [6]	IC50 [8]	IC50 [9]	IC90 [11]	Ratio [12]	IC50 [13]	IC90 [14]	IC50 [15]	IC50 [16]	IC50 [17]	IC90 [17]	IC50 [18]	IC90 [19]	IC90 [20]	other results
CCN(CC)CCn1c2cc(Cl)c(N)cc2c(=O)c2c(O)cc(OC)cc21	4 µM	1.2	0.8	8 µM	1.86 µM	2.93 µM	5 µM	4.2 µM	6.3 µM	4.1	1.1 µM	5.9 µM	1.5 µM	1.6 µM	3.26 µM	14.8 µM	3.8 µM	8.4 µM	11 µM	T/C [7]: 97%; T/C [10]: 100%; T/C [21]: 83%
COc1cc([C@@H]2c3cc4c(cc3[C@@H](O[C@@H]3O[C@@H]5CO[C@@H](C)O[C@H]5[C@H](O)[C@H]3O)[C@H]3COC(=O)[C@H]23)OCO4)cc(OC)c1O [ETOPOSIDE]	1.9 µM	1.8	0.9	0.63 µM	0.367 µM	0.73 µM	1.1 µM	1.2 µM	44 µM	5.6	0.35 µM	7.7 µM	2.3 µM	0.32 µM	0.99 µM	7.02 µM	0.24 µM	3.1 µM	4.5 µM	–
O=C1c2c(O)ccc(O)c2C(=O)c2c(NCCNCCO)ccc(NCCNCCO)c21 [MITOXANTRONE]	–	–	–	–	–	–	–	–	–	–	–	–	–	–	–	–	–	–	–	IC90 [22]: 8.03 µM; Ratio [23]: 4.8; Ratio [24]: 2.1; IC90 [25]: 38.7 µM; IC50 [26]: 27.6 µM; IC50 [27]: 3.35 µM; Ratio [28]: 11.6
